Experimental data taken from ChEMBL document CHEMBL4007411, “Design, Synthesis, and Biological Evaluation of Coupled Bioactive Scaffolds as Potential Anticancer Agents for Dual Targeting of Dihydrofolate Reductase and Thioredoxin Reductase” (J Med Chem, 2017).
Calls of active or inactive are those of the source. The calls are words filed in the database; no cut-off is given here.

Assays:
[1] = molecular target: T1, Thioredoxin reductase 1, cytoplasmic (Rattus norvegicus, UniProt O89049); test: Inhibition of […] thioredoxin reductase after 30 mins by DTNB reduction assay; details: read-out: IC50
T1 sequence (O89049 whole entry): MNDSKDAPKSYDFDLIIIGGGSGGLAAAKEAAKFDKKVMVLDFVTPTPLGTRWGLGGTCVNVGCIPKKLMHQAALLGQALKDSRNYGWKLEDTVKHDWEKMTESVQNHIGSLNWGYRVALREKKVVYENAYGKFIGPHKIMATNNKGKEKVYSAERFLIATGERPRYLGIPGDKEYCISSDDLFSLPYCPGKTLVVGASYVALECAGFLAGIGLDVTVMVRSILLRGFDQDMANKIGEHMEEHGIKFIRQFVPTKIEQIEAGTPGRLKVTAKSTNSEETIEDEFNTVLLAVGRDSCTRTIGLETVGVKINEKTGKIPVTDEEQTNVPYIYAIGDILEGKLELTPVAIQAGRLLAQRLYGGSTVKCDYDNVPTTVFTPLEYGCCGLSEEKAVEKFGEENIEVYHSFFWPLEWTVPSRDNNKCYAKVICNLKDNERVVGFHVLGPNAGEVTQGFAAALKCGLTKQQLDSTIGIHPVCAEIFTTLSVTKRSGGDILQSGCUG
How it was run: (§1)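 Rat liver TrxR at 2.1 units/ml preincubated with a range of test concentrations and 200 µM NADPH in 50 mM Tris-HCl, 1 mM EDTA, pH 7.5, at room temperature for 30 or 60 min. Equal volume of buffer with 5 mM DTNB and 200 µM NADPH then added. A412 followed over 2 min. Activity as % of vehicle Vmax; IC50 from log concentration plot.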

[2] = molecular target: T1, Thioredoxin reductase 1, cytoplasmic; test: Inhibition of […] thioredoxin reductase after 60 mins by DTNB reduction assay; details: read-out: IC50; how it was run: as §1
[3] = molecular target: T2, Thioredoxin reductase 1, cytoplasmic (Homo sapiens) (UniProt Q16881); test: Inhibition of thioredoxin reductase in human HCT116 cell lysate using thioredoxin as substrate at 40 to 70 uM after 16 hrs by end point insulin assay method
T2 sequence (whole entry): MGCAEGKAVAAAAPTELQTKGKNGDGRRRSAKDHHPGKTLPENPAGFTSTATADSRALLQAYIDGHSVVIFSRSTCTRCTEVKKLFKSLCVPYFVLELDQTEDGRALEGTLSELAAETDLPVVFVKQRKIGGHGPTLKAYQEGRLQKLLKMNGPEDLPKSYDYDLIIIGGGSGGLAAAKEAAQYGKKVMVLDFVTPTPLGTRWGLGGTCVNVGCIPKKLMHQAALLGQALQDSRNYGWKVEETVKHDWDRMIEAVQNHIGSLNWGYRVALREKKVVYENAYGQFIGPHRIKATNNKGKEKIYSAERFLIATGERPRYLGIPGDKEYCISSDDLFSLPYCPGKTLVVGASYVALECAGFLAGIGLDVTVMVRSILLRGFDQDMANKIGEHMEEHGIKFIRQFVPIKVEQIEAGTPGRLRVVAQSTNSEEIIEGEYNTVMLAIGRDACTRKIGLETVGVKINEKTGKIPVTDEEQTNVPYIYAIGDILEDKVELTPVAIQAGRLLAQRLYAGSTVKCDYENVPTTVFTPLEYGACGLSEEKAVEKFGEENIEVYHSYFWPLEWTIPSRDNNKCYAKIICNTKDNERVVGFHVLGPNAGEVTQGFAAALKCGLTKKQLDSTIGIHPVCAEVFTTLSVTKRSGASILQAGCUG
How it was run: (§2)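 HCT116 cells treated 16 h at 0.001 to 1 µM or 40 to 70 µM, then lysed. Stopped with 1 mM DTNB and 240 µM NADPH in 6 M guanidine HCl and Tris pH 8.0, read at A412. Given as % of DMSO-treated cells. Mean of three experiments.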

[4] = molecular target: T3, Dihydrofolate reductase (Homo sapiens) (UniProt P00374); details: 0.0001 to 1 uM
T3 sequence (whole entry): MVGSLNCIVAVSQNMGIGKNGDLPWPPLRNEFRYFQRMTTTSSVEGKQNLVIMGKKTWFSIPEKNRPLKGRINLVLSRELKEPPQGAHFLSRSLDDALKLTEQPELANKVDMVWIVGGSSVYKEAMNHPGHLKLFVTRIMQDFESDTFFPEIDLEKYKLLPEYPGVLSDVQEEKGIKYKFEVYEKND

[5] = molecular target: T2, Thioredoxin reductase 1, cytoplasmic (Homo sapiens); test: Inhibition of thioredoxin reductase in human HCT116 cell lysate using thioredoxin as substrate at 0.001 to 1 uM after 16 hrs by end point insulin assay method
Dihydrofolate reductase = molecular target: T4, Dihydrofolate reductase (Homo sapiens, UniProt P00374); test: Inhibition of recombinant human DHFR assessed as reduction in conversion of DHF to THF measured every 30 secs for 6 mins by UV-Vis spectrophotometric method
T4 sequence (P00374 whole entry): T3 sequence (whole entry)

HCT-116 [6] = test: Antiproliferative activity against human HCT116 cells after 72 hrs by MTT assay; format: functional; details: HCT-116, 72 h
How it was run: (§3)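 Cells kept in RPMI 1640 with 10% FBS, penicillin and streptomycin at 37°C and 5% CO2. Seeded at 1.0 x 10^4/well and left to adhere overnight. Serial dilutions made in medium from DMSO stocks. MTT at 400 µg/ml final for 4 h, read at T0 and after 72 h. Formazan dissolved in DMSO:glycine pH 10.5, A550. GI50 and LC50 interpolated from absorbance versus log concentration.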

MCF7 = test: Antiproliferative activity against human MCF7 cells after 72 hrs by MTT assay; format: functional; details: MCF7, 72 h; how it was run: as §3
[7] = molecular target: T3, Dihydrofolate reductase (Homo sapiens); test: Inhibition of DHFR in human HCT116 cell lysate assessed as reduction in conversion of DHF to THF after 16 hrs
How it was run: (§4)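 HCT116 cells treated 16 h at 0.001 to 1 µM or 40 to 70 µM, then lysed. 400 µg lysate protein in PBS with 50 µM DHF and 200 µM NADPH, with matching controls containing 1 µM methotrexate. A340 decrease followed over 15 min at room temperature. MTX-sensitive rate given as % of DMSO-treated cells. Mean of three independent experiments.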

[8] = molecular target: T3, Dihydrofolate reductase (Homo sapiens); test: Inhibition of DHFR in human HCT116 cell lysate assessed as reduction in conversion of DHF to THF at 40 to 70 uM after 16 hrs; how it was run: as §4
HCT-116 [9] = test: Upregulation of DHFR protein levels in human HCT116 cell lysate at 40 to 70 uM after 16 hrs by Western blot analysis; format: functional, cell-based
How it was run: (§5)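 HCT116 plated at 1.5 x 10^6 per 100 mm plate, grown 48 h, then treated 16 h at 40 to 70 µM. Adherent and floating cells pooled and lysed in Triton X-100 buffer with protease inhibitors. Lysates cleared and protein measured by Bradford. Equal protein run on SDS-PAGE and blotted. DHFR or TrxR detected by ECL, β-actin antibody also used. Three independent experiments.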

[10] = molecular target: T2, Thioredoxin reductase 1, cytoplasmic (Homo sapiens); test: Inhibition of thioredoxin reductase in human HCT116 cell lysate using thioredoxin as substrate after 16 hrs by end point insulin assay method; how it was run: as §2
HCT-116 [11] = test: Effect on thioredoxin reductase protein levels in human HCT116 cell lysate at 40 to 70 uM after 16 hrs by Western blot analysis; format: cell-based; details: hct-116, 16 h; how it was run: as §5

Row | inhibition [3] | inhibition [4] | SMILES | IC50 [1] [µM] | IC50 [2] [µM] | inhibition [5] | IC50 (Dihydrofolate reductase) [nM] | GI50 (HCT-116 [6]) [nM] | CC50 (HCT-116 [6]; read-out: LC50 (the source's name)) [µM] | GI50 (MCF7) [nM] | LC50 (concentration killing 50% of cells present at T0) (MCF7) [µM] | inhibition [7] | inhibition [8] | Activity (HCT-116 [9]) | inhibition [10] | Activity (HCT-116 [11])
1 | Active | inactive | O=C(/C=C/c1ccccc1)c1ccccc1 [CHALCONE] | 46.4 | 26.7 | inactive |  |  |  |  |  |  |  |  |  | 
2 |  |  | Cl.NC1=NC2(CCCC2)N(OCCCOc2cccc(C(=O)/C=C/c3ccccc3)c2)C(N)=N1 | 7.5 | 4.6 | inactive | 6.1 | 26 | 14.1 | 80 | 11.2 | Dose-dependent effect | Active | Active | Dose-dependent effect | Non-Toxic
